Bioassay records from PubChem BioAssay.
Shown are actives, neighbours in structure and some others; about 2.9% of the full set was active somewhere.
CDK5 inh – CDK5/p35 (human) kinase inhibition | inhibition, % at 10 µM | actives 0.01% (n = 330,000) | Recombinant CDK5/p35, ADP-Glo luminescence, 60 min | AID 488839;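 active means highest replicate inhibition of at least 50% and at least 75% of replicates reaching 50%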;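 further: plate controls were DMSO neutral control for no effect and GW8510 at 10 µM for full effect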
HIV Env fusion – blocks HIV Env-driven cell-cell fusion. HeLa-JRFL Env/CEM21 cell fusion, luciferase. inhibition, % at 12.3 µM. actives 1.1% (n = 360,000);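 active means mean replicate inhibition score of at least 50 and every replicate individually at or above 50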;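 further: 0% = plate neutral controls and 100% = maraviroc near 300 nM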
INS-1E GSIS act – primary screen for activators of insulin secretion dependent on glucose, INS-1E cells, GLuc reporter luminescence | INS-1E GLuc reporter insulin secretion, 2-3 h | activation, % at 16.6 µM | actives 0.61% (n = 370,000) | AID 743287;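 active means lowest replicate activation of at least 40%, so every replicate reaches that level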;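 further: 0% = median of neutral control wells and 100% = median of IBMX positive control wells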
Cneo AK release – Cryptococcus neoformans lysis via adenylate kinase release; C. neoformans lysis, adenylate kinase release luminescence, 4 h; normalised: neutral wells 0, clomiphene wells 100; actives 0.2% (n = 360,000); lysis activity, % at 15 µM;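 active means mean lysis activity across replicates of at least 80%, whatever share of replicates individually reach that level; inactive means mean lysis activity below 80%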
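Assay system: Cryptococcus neoformans yeast cells / Dosing: single-point compound dose / Timing: 4 h at 37 °C static, read 1 h later / Measured by: luminescence of released adenylate kinase using an AK detection reagent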
dFosB act – activators of mouse delta FosB homodimer; actives 0.99% (n = 340,000); P13346; activation, % at 25 µM; purified delta FosB, TAMRA-CDK5 oligo fluorescence polarization; percent of positive-control signal above neutral wells;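 active means mean activation above about 17%, with every replicate also reaching it, limit read from the data, passing the limit was not always enough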
Target sequence (P13346 whole entry, looked up): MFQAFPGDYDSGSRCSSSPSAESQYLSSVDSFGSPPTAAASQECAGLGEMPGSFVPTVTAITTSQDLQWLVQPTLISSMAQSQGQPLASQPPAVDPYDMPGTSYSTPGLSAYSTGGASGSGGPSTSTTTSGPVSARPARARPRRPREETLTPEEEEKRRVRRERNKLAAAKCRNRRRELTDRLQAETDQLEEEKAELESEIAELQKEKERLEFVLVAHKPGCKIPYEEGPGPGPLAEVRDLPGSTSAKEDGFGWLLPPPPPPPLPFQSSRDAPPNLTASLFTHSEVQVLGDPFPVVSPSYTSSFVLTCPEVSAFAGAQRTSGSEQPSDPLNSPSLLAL
PAX8 inh HTS – PAX8 transcriptional activity inhibition | actives 1.2% (n = 360,000) | inhibition, % at 12.6 µM | RMG-I TPO-luciferase reporter, SteadyGlo, 24 h;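 active means mean replicate inhibition at least 60% with every replicate also reaching 60%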;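 further: luciferase light reporting Pax8 driven TPO promoter activity; plate controls were median of neutral control wells for no effect and mitoxantrone controls for full effect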
Numbers without * were called inactive; ? = inconclusive; . = no result shown; [ ] = dose if it differs, or a comment.

SMILES	CDK5 inh	HIV Env fusion	INS-1E GSIS act	Cneo AK release	dFosB act	PAX8 inh HTS
COc1ccc(Nc2cc(C)nc3c(C)cccc23)cc1OC	0	18	.	2	?	6
CCN1[C@H](C(=O)N(C)C)[C@@H](CO)[C@@H]2Cn3c(ccc(C4=CCCC4)c3=O)[C@@H]21	.	.	4	.	.	.
CCCN(CC(=O)Nc1ccccc1C)C(=O)CCl	-1	24	4	-3	-1	61*
C[C@H](CO)N1C[C@H](C)[C@@H](CN(C)C(=O)Cc2ccccc2)Oc2cc(C#Cc3ccccc3F)ccc2S1(=O)=O	.	11[16.7 µM]	-14	0	.	74*
CNC[C@H]1OCCCC[C@@H](C)Oc2ccc(NC(=O)NC3CCCCC3)cc2C(=O)N([C@@H](C)CO)C[C@H]1C	.	-4[16.7 µM]	4	.	.	-2
O=C(NCC(c1cccs1)N1CCOCC1)c1ccc(OCc2ccccc2)cc1 (configuration not stated)	0	-10	-11	0	-10	-17
C[C@H](CO)N1C[C@H](C)[C@H](CN(C)S(C)(=O)=O)Oc2c(NC(=O)C3CCCCC3)cccc2C1=O	.	4[16.7 µM]	4	-4	.	3
CCn1nc(C)c(NC(=O)c2cnn3c(C(F)F)cc(-c4ccccc4)nc23)c1C	-1	26	55*	.	-11	2
COc1cc(/C=C/C(=O)OCC(=O)NCCc2ccccc2)ccc1OC(F)F	1	-3	61*	0	-9	10
O=C(CCS(=O)(=O)c1ccccc1)Nc1nc2c(s1)COc1ccccc1-2	0	14	-50	1	-5	70*
O=C(c1ccccc1)c1ccc2ccccc2n1	-8	-125	50*	1	2	-35
C[C@@H]1CCCCO[C@H](CN(C)C(=O)Nc2ccccc2)[C@@H](C)CN([C@@H](C)CO)C(=O)c2cc(NC(=O)c3ccccc3)ccc2O1	.	-52[16.7 µM]	-24	-2	.	0
O=C(CCCC(=O)N(c1ccc2c(c1)OCCO2)C(C(=O)NC1CCCCC1)c1ccc(F)cc1)Nc1ccccn1 (configuration not stated)	8	69*	.	0	4	.
COc1ccc(CCNC(=O)C(=O)c2c(C)n(C)c3ccccc23)cc1OC	-4	8	46*	0	-7	-4
C[C@H](CO)N1C[C@H](C)[C@H](CN(C)C(=O)NC2CCCC2)Oc2ncc(-c3ccncc3)cc2C1=O	.	16[16.7 µM]	17	.	.	.
COc1cccc(NC(=O)C[C@H]2CC[C@H]3[C@H](COc4ccc(NC(=O)C5CCC5)cc4C(=O)N3C)O2)c1	.	.	-7	.	.	-6
C[C@@H]1CN([C@H](C)CO)C(=O)c2cc(NC(=O)CCCCCC(=O)Nc3ccccc3N)ccc2O[C@@H](C)CCCCO[C@H]1CN(C)Cc1ccc(Cl)c(Cl)c1	.	.	-3	.	.	80*
CN(C)CCCNC(=O)C[C@@H]1C=C[C@@H](NS(=O)(=O)c2ccccc2)[C@H](CO)O1	.	11[16.7 µM]	-3	15	.	4
CC(C)(C)C(=O)N1CCN(c2ccc(NC(=O)c3ccc([N+](=O)[O-])o3)cc2)CC1	0	-43	-17	0	-9	101*
CC(C)NC(=O)N[C@H]1C=C[C@H](CC(=O)O)O[C@H]1CO	.	7[16.7 µM]	-4	6	.	-12
Cc1cc(C)c(S(=O)(=O)/N=C2/C=C(Sc3ncn[nH]3)C(=O)c3ccccc32)cc1C	6	18	10	.	-6	102*
OC[C@@H]1[C@H](c2ccc(-c3ccc(F)cc3)cc2)[C@@H]2CN(CCC(F)(F)F)CCCCN12	.	.	-21	0	.	93*
Cc1noc(C)c1NC(=O)N(C)C[C@@H]1Oc2ccc(NC(=O)NC(C)C)cc2CC(=O)N([C@@H](C)CO)C[C@@H]1C	.	-6[16.7 µM]	.	106*	.	-64
OC(CNCCc1ccc(C(F)(F)F)cc1)COC(c1ccccc1)c1ccccc1 (configuration not stated)	1	32	365*	11	-2	23
C[C@@H]1CN([C@@H](C)CO)C(=O)c2cc(NS(=O)(=O)c3cn(C)cn3)ccc2O[C@H]1CN(C)C(=O)Nc1ccc2c(c1)OCO2	.	.	10	-3	.	.
SMILES	CDK5 inh	HIV Env fusion	INS-1E GSIS act	Cneo AK release	dFosB act	PAX8 inh HTS
COc1ccc2nc(C)cc(N/N=C/c3cccc(OC)c3O)c2c1	0	-6	14	7	-119	95*
O=C(Nc1nccs1)c1ccccc1[N+](=O)[O-]	0	-12	.	.	5	63*
COc1ccc(/C=C/C(=O)NC(=S)NNC(=O)c2c(-c3ccccc3)noc2C)cc1	-1	91*	-21	-1	-11	-11
COc1ccc(C(=O)NCC(=O)N=Nc2c(O)n(Cc3ccccc3)c3ccccc23)cc1OC	-2	-4	4	.	-10	25
C=C1CC(COc2ccc3c(C)c(Cl)c(=O)oc3c2)(c2ccccc2)OC1=O (configuration not stated)	1	-51	4	.	-8	100*
Cc1c(OCC(=O)NCc2ccccn2)ccc2c3c(c(=O)oc12)CCCC3	-3	-7	41*	-2	-23	1
COc1ccc(NC(=O)Nc2ccc3c(c2)C(=O)N([C@@H](C)CO)C[C@H](C)[C@H](CN(C)C(=O)Nc2ccc(C(F)(F)F)cc2)OCCCC[C@H](C)O3)cc1	.	40[16.7 µM]	8	3	.	14
COc1ccc(-c2coc3c(C(=O)NCc4ccc(C(F)(F)F)cc4)cccc23)c(C)c1	.	67*	-1	-7	.	1
COC(=O)C1=C(C)N(CC2CC2)C(=O)N[C@H]1c1ccc(Br)cc1	.	77*	-1	.	.	18
C[C@H](O)C#Cc1ccc2c(c1)O[C@@H](CN(C)Cc1ccc(-c3ccccc3)cc1)[C@@H](C)CN([C@@H](C)CO)S2(=O)=O	.	.	-12	7	.	89*
O=C(Nc1ccc(N2CCN(C(=O)c3ccccc3)CC2)cc1)c1ccc2c(c1)OCCO2	1	.	-4	2	-9	-23
C[C@@]12C(=O)N(c3cccc(F)c3)C(=O)N1[C@H](c1ccc(Cl)cc1)[C@@H]1C(=O)N(C3CCCCC3)C(=O)[C@@H]12	0	1	2	-1	-3	4
CN(C)C(=O)c1cccc(-c2ccc([C@H]3[C@H]4CN(C(=O)C5CCCC5)CCCCN4[C@H]3CO)cc2)c1	.	.	.	3	.	-16
O=C(C[C@@H]1C[C@@H]2c3cc(NC(=O)C4CCC4)ccc3O[C@@H]2[C@@H](CO)O1)NCC(F)(F)F	.	90*[16.7 µM]	3	-6	.	7
COc1ccc(CCNc2ccc(N3C(=O)CC(C)C3=O)cc2[N+](=O)[O-])cc1 (configuration not stated)	-1	-3	13	.	-5	-1
Cc1ccc(S(=O)(=O)N(C)C[C@@H]2Oc3cc(C4=CCCC4)ccc3S(=O)(=O)N([C@H](C)CO)C[C@@H]2C)cc1	.	46[16.7 µM]	7	-4	.	67*
C[C@@H]1CN([C@H](C)CO)C(=O)c2cc(NC(=O)Nc3ccccc3)ccc2O[C@@H](C)CCCCO[C@@H]1CN(C)Cc1ccc(C(F)(F)F)cc1	.	58*[16.7 µM]	-16	-1	.	80*
COc1cccc(/C=C/C(=O)OCC(=O)Nc2ccc3[nH]c(=O)[nH]c3c2)c1OC	-1	.	1	0	8	-6
